Experimental findings from PubChem BioAssay AID540348 (Broad Institute, 2011) are described below.

Structures are written as SMILES. Active and inactive are the calls of the source.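 Rule for the calls: active = inhibitors whose fitted half-maximal dose is at most ten times the top tested dose; inconclusive = flat curve with 30 to 70% inhibition, or a poor fit; inactive = the rest.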

A short description of assay [1]: TRPM1 reporter luminescence decrease in melanoma cells – SK-MEL-5 cells, luciferase, dry powder samples, MITF project, dose response (AID 540348). The note with it: SK-MEL-5 TRPM1 promoter luciferase reporter, 24 h; at 35 µM (top of the series). Put shortly:
(§1)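 Assay system: SK-MEL-5 melanoma cells with stable TRPM1 promoter–luciferase reporter; Buffer or medium: phenol red-free DMEM with 10% iFBS; Compound: dry-powder compounds tested as a dose series; Times: cell plating one day before dosing, 24 h compound exposure at 37 °C; Detection: Steady-Glo luminescence after 5 min at room temperature, 0.5 s per well.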
On the technique in general: In a reporter assay the amount or activity of a reporter protein is the signal.

For assay [2], the system named is SK-MEL-5 TRPM1 promoter luciferase reporter, 24 h. The assay is described as above. Put shortly:
as §1

One may read the AC50 as the concentration giving half of the maximal activity seen.

In the case of `CC1CN(C(=O)CCC(=O)NCCCN2CCC(Cc3ccccc3)CC2)c2cc(Cl)ccc2O1` (centres undefined), the activity change, negative = inhibition in assay [1] is -105% (inactive). As for `Cc1ccc(C(C)C)c(OCc2nn(CC(=O)c3ccc(Cl)cc3)c3[n+]2CCCCC3)c1`, in assay [2], the AC50 is 13.8 µM. Still for that read-out and setting: for `CCN1c2ccccc2NC2N=C(OC)C(c3ccccc3)C21` (centres undefined) the value was 0.808 µM. As for `Cc1ccc(C(O)(c2ccc(C)c(C)c2)C2CN3CCC2CC3)cc1C` (centres undefined), the activity change, negative = inhibition in assay [1] was -51% (inactive). In the case of `CCN(CC)CCNC(=O)c1c(C)n(-c2ccccc2)c2cc(Br)c(OC)cc12`, the activity change, negative = inhibition in assay [1] was -94.1% (inactive). With `CN(C)CCCNC(=O)/C(=C\c1ccc(-c2ccc(Br)cc2)o1)NC(=O)c1ccccc1`, in assay [2], the AC50 was 12.2 µM. For `Cc1[nH]c2ccccc2c1C(=O)CCl`, the activity change, negative = inhibition in assay [1] is -106% (inactive). On the same count and under the same terms, for `CC1=NNC(=O)/C1=C\c1cn(-c2ccccc2)nc1-c1ccc(F)cc1` the value was -106% (inactive). In the case of `O=c1c(Cl)c2oc3ccccc3nc-2c2ccccc12`, in assay [2], the half-maximal activity concentration (AC50) was 6.17 µM. As to `C=CCNC1=C(Cl)C(=O)c2ccccc2C1=O`, the half-maximal activity concentration (AC50) in assay [2] was 0.905 µM.

As for `O=C(COc1ccccc1)N/N=C/c1ccc([N+](=O)[O-])o1`, the concentration at half-maximal activity (AC50) in assay [2] is 2.6 µM. Still for that read-out and setting: for `CC1CCCCC1NC(=O)/C(C#N)=C/C=C/c1ccccc1[N+](=O)[O-]` (centres undefined) the value was 7.3 µM.

Turning to `COc1cc2c(cc1OC)C(c1ccccc1)N(C(=O)CCl)CC2` (centres undefined), in assay [2], the concentration at half-maximal activity (AC50) is 5.19 µM. On the same count and under the same terms, as for `CC1(C)CC(NC(=O)c2ccc(Cl)c(S(=O)(=O)N(Cc3ccccc3)c3ccccc3)c2)CC(C)(C)N1`, the figure is 6.34 µM. As for `N=c1n(CCN2CCCC2)c2ccccc2n1CC(O)c1ccc(Cl)c(Cl)c1` (centres undefined), in assay [1], the activity change, negative = inhibition is -109% (inactive).

For `COc1cc(/C=N/NC(N)=O)c(Br)cc1OCC(=O)Nc1ccccc1C`, the AC50 in assay [2] was 17.7 µM. On to `CCN1CCCC1CNC(=O)c1ccc2c(c1)NC(=O)/C(=C\c1ccc(C)cc1)S2` (centres undefined), for which, in assay [1], the activity change, negative = inhibition is -106% (inactive). Consider `O=C(Nc1ccc(-c2nc3ncccc3o2)cc1)c1ccc([N+](=O)[O-])o1`, for which, in assay [2], the concentration at half-maximal activity (AC50) was 8.55 µM.

Regarding `COc1ccc(S(=O)(=O)N(C(C)=O)c2ccc(OC(C)=O)c3ccccc23)cc1[N+](=O)[O-]`, in assay [2], the half-maximal activity concentration (AC50) was 2.87 µM. On the same count and under the same terms, for `Cc1cc(C(C)(C)C)cc(C)c1Cn1c2[n+](c3ccc(C(F)(F)F)cc31)CCCCC2` the value was 9.42 µM; for `O=C(CNc1cccc2ccccc12)N/N=C/c1ccc([N+](=O)[O-])o1`, 2.42 µM; for `O=C(Cn1ncc(Cl)c(Cl)c1=O)N1CCc2ccccc21`, 4.69 µM.

With `CCN1CCN(C2=C(NS(=O)(=O)c3ccc(Br)cc3)C(=O)c3ccccc3C2=O)CC1`, the concentration at half-maximal activity (AC50) in assay [2] is 2.09 µM. Still for that read-out and setting: for `CC(C)C(CCNC1CCN(C)CC1)c1ccc(Cl)cc1` (centres undefined) the value was 10.6 µM. For `Cc1oc(-c2ccc(Cl)cc2)nc1CN1CCC(C(=O)NCCCN2CCCC(C)C2)CC1` (centres undefined), in assay [1], the activity change, negative = inhibition was -104% (inactive). Turning to `Cc1nc2ccccc2n1/N=C/c1ccc([N+](=O)[O-])s1`, in assay [2], the half-maximal activity concentration (AC50) is 2.88 µM. On to `Cc1ccc(C(=O)N/N=C/c2ccc([N+](=O)[O-])s2)cc1`, for which the AC50 in assay [2] was 5.75 µM. Same read-out and setting: as for `O=C(Nc1ccc(N2CCN(C(=O)c3ccccc3)CC2)cc1)c1ccc([N+](=O)[O-])o1`, the figure is 9.85 µM; as for `CC1CCN(CC(CS(=O)(=O)c2ccc([N+](=O)[O-])cc2)N2CCC(C)CC2)CC1` (centres undefined), 5.58 µM.
